In PubChem BioAssay AID1381 (University of Pittsburgh Molecular Library Screening Center, 2008):
Hit rate of the full screen: of about 220,000 compounds, about 1,000 (0.45%) were called active.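 The calls were made as follows: active = plate z-score of nuclear minus cytoplasmic receptor signal below a set negative limit, without overly bright fluorescence or cell loss (cut at about -3.5 in these data, passing the limit was not always enough); inactive = the rest, inconclusive results apart.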 Many of the other results were omitted from the sample, so actives are more common in it than they were.

Experiment: inhibitors of GR-EGFP nuclear translocation, primary screen, dynein cargo transport inhibitor project, imaging, high-content, 3617.4 mouse cells (AID 1381)
Details: stimulated with dexamethasone, 1 µM
Outline: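 medium = tetracycline-free induction medium containing charcoal-stripped FBS | probe or stimulus = dexamethasone, 1.0 µM final | timing = 48 h induction, then 1 h compound, then 30 min agonist, 37 °C | detection = automated 10x imaging of fixed Hoechst-stained cells | read-out basis = nuclear versus cytoplasmic GR-EGFP signal, averaged per well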

[1] = measured here: cell count per field, at 20 µM
[2] = measured here: cytoplasmic GR-EGFP intensity, at 20 µM, stronger effect = higher value
[3] = measured here: nuclear GR-EGFP intensity, at 20 µM, stronger effect = lower value

Structure (SMILES) | z-score (at 20 µM, stronger effect = lower value) | z-score [1] | z-score [2] | z-score [3] | z-score (at 50 µM, stronger effect = lower value) | z-score (measured here: cell count per field, at 50 µM) | z-score (measured here: cytoplasmic GR-EGFP intensity, at 50 µM, stronger effect = higher value) | z-score (measured here: nuclear GR-EGFP intensity, at 50 µM, stronger effect = lower value)
COc1ccc(Cl)cc1-n1c(C)cc(C(=O)OCC(=O)N2CC(=O)Nc3ccccc32)c1C | -0.945 (inactive) | 0.925 | -0.291 | -0.693 | – | – | – | –
O=C(Nc1ccc(F)cc1)C1CCN(C(=O)c2ccc([N+](=O)[O-])cc2)CC1 | -0.907 (inactive) | 0.228 | 0.208 | -0.321 | – | – | – | –
O=c1oc(/C=C/c2ccccc2)nc2ccccc12 | 1.7 (inactive) | -1.1 | -0.0815 | 0.729 | – | – | – | –
O=C(Nc1cccc([N+](=O)[O-])c1)Nc1ccc(Cl)cn1 | 0.686 (inactive) | -0.334 | -0.0491 | 0.778 | – | – | – | –
Cc1ccc(S(=O)(=O)C2C(=O)NC3(C)CC2c2ccccc2O3)cc1 (centres undefined) | -0.689 (inactive) | -0.187 | -0.199 | -0.503 | – | – | – | –
C[C@@H](NC(=O)OC(C)(C)C)c1nnc(S(=O)(=O)Cc2ccccc2)o1 | -5.36 (active) | 0.73 | 1.44 | -2.38 | – | – | – | –
O=C(NCc1ccc(F)cc1)C(c1ccccc1)N(C(=O)c1csnn1)C1CC1 (centres undefined) | 2.29 (inactive) | -1.97 | -0.277 | 0.843 | – | – | – | –
Cc1c(C#N)c(NC(=O)c2ccccc2)n(Cc2ccccc2)c1C | -0.291 (inactive) | 0.341 | -0.155 | -0.456 | – | – | – | –
C=CCOC(=O)C1=C(C)OC(N)=C(C#N)C1c1ccc(F)cc1 (centres undefined) | -1.1 (inactive) | 0.643 | -0.165 | -0.354 | – | – | – | –
Cc1ccc(S(=O)(=O)NC(=O)N2CCCN(Cc3ccc(F)cc3)CC2)cc1 | -0.425 (inactive) | 0.12 | -0.231 | -0.245 | – | – | – | –
Cn1cnnc1SCC(=O)NNC(=O)COc1ccc(Br)cc1 | 0.431 (inactive) | 0.453 | -0.218 | -0.126 | – | – | – | –
CCN(CC)S(=O)(=O)c1ccc2c3c(cccc13)C(=O)S2 | – | – | – | – | -0.224 (inactive) | 0.583 | -0.26 | -0.962
Cc1[nH]c(=O)c(C(=O)/C=C/c2ccccc2)c2c1CCCC2 | -3.92 (active) | 0.356 | 0.353 | -1.71 | – | – | – | –
Cc1ccc2nc(Nc3ncc4c(n3)CC(C)(C)CC4=O)nc(C)c2c1 | 0.135 (inactive) | 0.445 | -0.285 | -0.00084 | – | – | – | –
CCOC(=O)C1=C(CC)OC(N)=C(C#N)C1c1ccc(F)cc1F (centres undefined) | -3.05 (inactive) | -0.462 | 0.472 | -1.28 | – | – | – | –
CC(=O)c1cc(C#N)c(SCC(=O)Nc2nccs2)nc1C | 0.633 (inactive) | -0.767 | -0.205 | 1 | – | – | – | –
CCN(CC)Cc1csc2ccc(Br)cc12 | -0.627 (inactive) | 1.15 | -0.13 | 0.249 | – | – | – | –
C[C@@H]1C[C@@H]2O[C@H]2/C=C\C=C\C(=O)Cc2c(Cl)c(O)cc(O)c2C(=O)O1 | -3.8 (active) | 0.512 | 1.82 | -1.89 | – | – | – | –
CCc1c(SCCC(=O)O)nc2ccccc2c1C | -0.704 (inactive) | 0.903 | -0.252 | -0.0559 | – | – | – | –
O=Cc1ccc(Oc2cccc(C(F)(F)F)c2)nc1 | 1.74 (inactive) | -2.12 | 0.359 | 1.33 | – | – | – | –
O=C1c2ccccc2NC(c2ccccn2)N1NS(=O)(=O)c1ccccc1 (centres undefined) | -1.12 (inactive) | 1.24 | -0.348 | -0.844 | – | – | – | –
